The target of experiment [1] is 5-hydroxytryptamine receptor 2A (Homo sapiens) (UniProt P28223). Briefly: Binding affinity to 5HT2A receptor (unknown origin) at 10 nM.
The target is the same in experiment [2]. Briefly: Binding affinity to 5HT2A receptor (unknown origin) at 1 uM.
Experiment [3] addresses T1, 5-hydroxytryptamine receptor 1A (Rattus norvegicus, UniProt P19327).
T1 sequence (P19327 whole entry): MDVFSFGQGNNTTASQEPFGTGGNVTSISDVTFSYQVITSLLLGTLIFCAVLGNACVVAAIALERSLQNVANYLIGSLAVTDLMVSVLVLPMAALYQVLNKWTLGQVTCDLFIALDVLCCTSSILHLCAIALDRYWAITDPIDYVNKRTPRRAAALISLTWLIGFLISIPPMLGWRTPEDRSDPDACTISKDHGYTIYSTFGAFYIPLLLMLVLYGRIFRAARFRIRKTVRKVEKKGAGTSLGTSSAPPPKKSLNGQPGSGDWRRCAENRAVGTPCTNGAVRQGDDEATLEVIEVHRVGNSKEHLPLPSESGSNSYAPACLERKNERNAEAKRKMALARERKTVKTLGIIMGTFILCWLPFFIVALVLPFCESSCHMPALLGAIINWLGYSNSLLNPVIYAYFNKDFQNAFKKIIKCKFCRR
Briefly: Displacement of [3H]-8-OH-DPAT from 5HT1A receptor in rat hippocampus homogenates after 15 mins by scintillation counting. The class given is tissue-based. In outline: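 Rat hippocampal membranes were prepared in 50 mM Tris–HCl pH 7.4 (35,000 g spins, 10 min at 37 °C between). Resuspended in Tris–HCl with 4 mM MgCl2, 10 mM pargyline and 0.1% ascorbate. 1 nM [3H]-8-OH-DPAT, 15 min at 37 °C, GF/B filtration. 10 μM 5-HT defined nonspecific binding. Triplicates at 7–8 concentrations (10⁻¹¹–10⁻⁴ M).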
Background: Loss of bound radioactivity is the signal in a displacement assay; it reports binding, not function.

Experiment [4] deals with T2, 5-hydroxytryptamine receptor 7 (Homo sapiens, UniProt P34969). As to the kind of experiment: Displacement of [3H]-5-CT from cloned human 5HT7B receptor expressed in HEK293 cells after 1 hr by scintillation counting. The class given is cell-based. In outline: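 HEK293 membranes stably expressing human 5-HT7b receptor, homogenized and spun twice at 35,000 g with 15 min at 37 °C between. Assay buffer was 50 mM Tris–HCl with 4 mM MgCl2, […] and 0.1% ascorbate. 0.6 nM [3H]-5-CT, 1 h at 37 °C, then filtration. 10 μM 5-HT defined nonspecific binding. Triplicates at 7–8 concentrations (10⁻¹¹–10⁻⁴ M).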

Experiment [5] can be described thus: Selectivity ratio of Ki for human 5HT7B receptor to Ki for 5HT1A receptor in rat hippocampus homogenates. The class given is tissue-based. In outline:
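Ratio of Ki values from two radioligand displacement assays. 5-HT1A: rat hippocampal membranes, 1 nM [3H]-8-OH-DPAT, 15 min at 37 °C, filtration. 5-HT7b: membranes from HEK293 cells stably expressing the human receptor, 0.6 nM [3H]-5-CT, 1 h at 37 °C. Both used Tris-HCl buffer with MgCl2, pargyline and ascorbate, and 10 μM 5-HT for nonspecific binding. Compounds were tested in triplicate at 7–8 concentrations (10⁻¹¹–10⁻⁴ M). Ki was derived by Cheng–Prusoff from three experiments.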

The target of experiment [6] is T3, 5-hydroxytryptamine receptor 1A (Homo sapiens, UniProt P08908).
T3 sequence (P08908 whole entry): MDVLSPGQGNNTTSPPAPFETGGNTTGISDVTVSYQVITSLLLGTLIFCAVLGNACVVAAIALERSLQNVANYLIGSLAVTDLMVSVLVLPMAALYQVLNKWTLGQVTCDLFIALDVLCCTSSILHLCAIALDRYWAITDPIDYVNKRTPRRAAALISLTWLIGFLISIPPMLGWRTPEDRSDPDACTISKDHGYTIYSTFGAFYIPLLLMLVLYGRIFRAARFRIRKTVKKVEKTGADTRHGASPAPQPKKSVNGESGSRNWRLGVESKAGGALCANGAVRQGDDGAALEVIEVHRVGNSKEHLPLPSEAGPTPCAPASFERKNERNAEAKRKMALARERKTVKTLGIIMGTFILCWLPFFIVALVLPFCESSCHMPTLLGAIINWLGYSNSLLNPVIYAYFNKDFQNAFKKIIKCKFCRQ
As to the kind of experiment: Binding affinity to 5HT1A receptor (unknown origin).

Experiment [7] deals with T2, 5-hydroxytryptamine receptor 7. Briefly: Binding affinity to 5HT7 receptor (unknown origin).

Each structure is given as a SMILES string.

The inhibition is the percentage by which the read-out fell short of the control. Low readings indicate a weak effect, high ones a strong effect. Broadly, the Ki is the dissociation constant of the complex between target and ligand, obtained from inhibition or displacement. A higher Ki goes with a looser hold on the target.

T2 sequence (P34969 whole entry): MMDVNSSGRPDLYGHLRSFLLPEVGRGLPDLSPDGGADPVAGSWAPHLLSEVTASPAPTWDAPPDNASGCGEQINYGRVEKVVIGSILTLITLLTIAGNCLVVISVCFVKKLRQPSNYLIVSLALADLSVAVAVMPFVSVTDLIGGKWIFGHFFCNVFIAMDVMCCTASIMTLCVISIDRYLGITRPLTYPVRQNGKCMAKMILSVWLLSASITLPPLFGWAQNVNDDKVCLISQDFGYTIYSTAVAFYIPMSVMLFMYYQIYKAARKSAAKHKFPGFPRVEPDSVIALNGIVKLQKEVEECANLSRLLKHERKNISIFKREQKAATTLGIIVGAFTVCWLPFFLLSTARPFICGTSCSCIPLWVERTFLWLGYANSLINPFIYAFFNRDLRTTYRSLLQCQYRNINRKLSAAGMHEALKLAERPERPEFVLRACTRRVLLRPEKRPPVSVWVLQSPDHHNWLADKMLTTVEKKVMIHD
Sequence of 5-hydroxytryptamine receptor 2A (Homo sapiens) (P28223 whole entry): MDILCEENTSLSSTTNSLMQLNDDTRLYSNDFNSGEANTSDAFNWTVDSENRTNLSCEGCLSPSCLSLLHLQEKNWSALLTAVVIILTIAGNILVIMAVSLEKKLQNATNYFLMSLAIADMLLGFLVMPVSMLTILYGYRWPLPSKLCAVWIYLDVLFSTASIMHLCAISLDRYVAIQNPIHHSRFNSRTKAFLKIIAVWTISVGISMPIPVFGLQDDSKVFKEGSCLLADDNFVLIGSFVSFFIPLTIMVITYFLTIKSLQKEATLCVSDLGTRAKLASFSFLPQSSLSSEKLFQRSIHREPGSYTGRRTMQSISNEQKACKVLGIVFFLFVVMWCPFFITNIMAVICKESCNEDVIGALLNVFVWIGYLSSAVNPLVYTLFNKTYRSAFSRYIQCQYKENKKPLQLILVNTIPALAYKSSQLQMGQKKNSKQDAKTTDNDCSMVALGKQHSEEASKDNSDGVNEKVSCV

`COc1ccccc1N1CCN(Cc2cn(-c3cccc(C)c3C)c3ccccc23)CC1`: the inhibition in experiment [1] and in experiment [2] was 0% each time. The molecule also registered an inhibitory constant (Ki) in experiment [3] of 17 nM.

Consider `Cc1ccccc1-n1cc(CN2CCN(C)CC2)c2ccccc21`, for which the Ki in experiment [3] was 2910 nM.

`Cc1cccc(-n2cc(CN3CCN(c4ccccc4)CC3)c3ccccc32)c1C`: the Ki in experiment [3] came to 324 nM.

For `Cc1cccc(-n2cc(CCN(C)C)c3ccccc32)c1C`, the inhibition constant Ki in experiment [3] was determined as 76 nM; in experiment [4], 317 nM.

In turn, `c1ccc(N2CCN(Cc3cn(-c4cccc5ccccc45)c4ccccc34)CC2)cc1` had a Ki in experiment [3] of 545 nM.

With `CN(C)CCc1cn(-c2ccccc2)c2ccccc12`, the Ratio Ki in experiment [5] stood at 19. Besides, the results for the inhibition constant (Ki) in experiment [3] and in experiment [4] were 62 nM and 1200 nM, respectively.

For `COc1ccccc1-n1cc(CN2CCN(c3ccccc3)CC2)c2ccccc21`, in experiment [3], the affinity, expressed as Ki, was 86 nM.

Consider `COc1ccccc1N1CCN(Cc2cn(-c3ccccc3)c3ccccc23)CC1`, for which the affinity in experiment [3] corresponds to a Ki of 10 nM.

On to `Cc1ccc(-n2cc(CN3CCN(c4ccccc4)CC3)c3ccccc32)cc1`, for which the inhibitory constant (Ki) in experiment [3] worked out at 332 nM.

For the molecule `c1ccc(N2CCN(Cc3cn(-c4ccc5ccccc5c4)c4ccccc34)CC2)cc1`, in experiment [3], the inhibition constant Ki came to 1950 nM.

Take `COc1ccccc1N1CCN(Cc2cn(-c3cccc4ccccc34)c3ccccc23)CC1`: the inhibition came to 6% in experiment [1] and 10% in experiment [2]. This molecule showed a Ki in experiment [3] of 70 nM.

`c1ccc(N2CCN(Cc3cn(-c4ccccc4)c4ccccc34)CC2)cc1`: in experiment [3], the affinity, expressed as Ki, was 216 nM.

Take `COc1ccccc1N1CCN(Cc2ccn(-c3ccccc3C)c2)CC1`: the inhibitory constant (Ki) in experiment [6] amounted to 41 nM; in experiment [7], 21 nM.

Consider `Oc1ccccc1N1CCN(Cc2cn(-c3cccc4ccccc34)c3ccccc23)CC1`, for which the Ki in experiment [3] was determined as 57 nM.

As for `Cc1ccccc1-n1cc(CCN(C)C)c2ccccc21`, the figures for the inhibition constant Ki in experiment [3] and in experiment [4] were 59 nM and 283 nM, respectively.

On to `Cc1cccc(-n2cc(CN3CCN(c4ccccc4)CC3)c3ccccc32)c1`, for which, in experiment [3], the Ki worked out at 90 nM. This counts as double-digit nanomolar.

In experiment [3], `Oc1ccccc1N1CCN(Cc2cn(-c3ccccc3)c3ccccc23)CC1` had a Ki of 17 nM.

As to `Cc1ccccc1-n1cc(CN2CC=C(c3ccccc3)CC2)c2ccccc21`, the affinity in experiment [3], expressed as Ki, was 178 nM.

With `CN(C)CCc1cn(-c2cccc3ccccc23)c2ccccc12`, the Ki in experiment [3] came out at 144 nM; in experiment [4], 649 nM.

`COc1ccccc1N1CCN(Cc2cn(-c3ccccc3C)c3ccccc23)CC1` came in with a Ki in experiment [3] of 15 nM.

`N#Cc1ccccc1-n1cc(CN2CCN(c3ccccc3)CC2)c2ccccc21` had a Ki in experiment [3] of 36 nM.

As to `COc1ccccc1N1CCN(Cc2cn(-c3ccccn3)c3ccccc23)CC1`, the Ki in experiment [3] stood at 55 nM.

On to `c1ccc(N2CCN(Cc3cn(-c4ccccn4)c4ccccc34)CC2)cc1`, for which the affinity in experiment [3], expressed as Ki, was 95 nM.

`c1ccc(N2CCN(Cc3cn(-c4cccnc4)c4ccccc34)CC2)cc1` came in with a Ki in experiment [3] of 190 nM.

`c1ccc(-c2ccc(-n3cc(CN4CCN(c5ccccc5)CC4)c4ccccc43)cc2)cc1` had an inhibition constant (Ki) in experiment [3] of 49000 nM.

For the molecule `CC(C)c1ccccc1-n1cc(CN2CCN(c3ccccc3)CC2)c2ccccc21`, affinity in experiment [3] was put at a Ki of 118 nM. Against the preceding molecule, the Ki is about 420-fold lower.

As to `FC(F)(F)c1ccccc1-n1cc(CN2CCN(c3ccccc3)CC2)c2ccccc21`, the Ki in experiment [3] is 81 nM.

In experiment [3], `COc1ccccc1N1CCN(Cc2cn(-c3ccccc3C(C)C)c3ccccc23)CC1` had a Ki of 58 nM.

`CCc1ccccc1-n1cc(CN2CCN(c3ccccc3)CC2)c2ccccc21` had an inhibition constant Ki in experiment [3] of 134 nM.

In turn, `Cc1ccccc1-n1cc(CN2CCN(c3ccccc3)CC2)c2ccccc21` gave an inhibition constant (Ki) in experiment [3] of 95 nM.

These data come from ChEMBL document CHEMBL3120113, “New 1-arylindoles based serotonin 5-HT7 antagonists. Synthesis and binding evaluation studies” (Eur J Med Chem, 2014).
